Source: ChEMBL document CHEMBL1136923, “Highly potent, orally available anti-inflammatory broad-spectrum chemokine inhibitors” (J Med Chem, 2009)

Key:
[1] = target: C-X-C chemokine receptor type 4 (Homo sapiens) (UniProt P61073); assay: Antagonist activity at CXCR4 in human THP1 cells assessed as inhibition of CXCL12-induced chemotaxis at 100 nM after 2 hrs by microtiter format trans-well migration assay; assay type: functional, cell-based; conditions: THP-1
In short: (§1)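 Microtiter trans-well migration assay in Gey's balanced salt solution with 1 mg/mL endotoxin-free BSA, no fetal calf serum. Migration ran 2 h at 37 °C. Compounds dissolved in DMSO and added to both top and bottom compartments, final DMSO 1%.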

[2] = target: T1, C5a anaphylatoxin chemotactic receptor 1 (Homo sapiens) (UniProt P21730); assay: Antagonist activity at C5a receptor in human PMNC assessed as inhibition of C5a-induced chemotaxis at 0.1 nM after 2 hrs by microtiter format trans-well migration assay; assay type: functional; in short: as §1
T1 sequence (whole entry): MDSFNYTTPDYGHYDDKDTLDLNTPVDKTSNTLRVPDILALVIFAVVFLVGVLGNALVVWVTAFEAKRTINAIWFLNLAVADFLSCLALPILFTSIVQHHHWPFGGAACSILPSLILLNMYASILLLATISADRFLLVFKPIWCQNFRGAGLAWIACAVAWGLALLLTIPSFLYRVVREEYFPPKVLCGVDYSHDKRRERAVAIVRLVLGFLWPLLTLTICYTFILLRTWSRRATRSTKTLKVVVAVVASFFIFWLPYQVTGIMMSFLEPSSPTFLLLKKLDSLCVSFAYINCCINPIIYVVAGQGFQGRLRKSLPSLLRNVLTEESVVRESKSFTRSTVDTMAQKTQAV

[3] = Antagonist activity at Interleukin-8 receptor in human PMNC assessed as inhibition of CXCL8-induced chemotaxis after 2 hrs by microtiter format trans-well migration assay; assay type: functional; conditions: read-out: ED50 (the source's name); in short: as §1
[4] = target: T2, C-C chemokine receptor type 1 (Homo sapiens) (UniProt P32246); assay: Antagonist activity at CCR1 in human THP1 cells assessed as inhibition of CCL3-induced chemotaxis at 10 nM after 2 hrs by microtiter format trans-well migration assay; assay type: functional, cell-based; conditions: THP-1; in short: as §1
T2 sequence (whole entry): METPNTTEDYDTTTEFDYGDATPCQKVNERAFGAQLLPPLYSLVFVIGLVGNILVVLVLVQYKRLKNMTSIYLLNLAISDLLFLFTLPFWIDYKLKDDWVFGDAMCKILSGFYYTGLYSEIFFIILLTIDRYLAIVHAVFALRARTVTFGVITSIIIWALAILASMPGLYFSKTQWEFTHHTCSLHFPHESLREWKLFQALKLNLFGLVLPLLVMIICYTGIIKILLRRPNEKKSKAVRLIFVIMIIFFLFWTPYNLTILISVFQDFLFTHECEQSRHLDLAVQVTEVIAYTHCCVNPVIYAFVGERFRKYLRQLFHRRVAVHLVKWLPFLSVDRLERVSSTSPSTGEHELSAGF

Mus musculus [5] = assay: Antiinflammatory activity in mouse assessed as inhibition of LPS-induced TNFalpha upregulation at 0.0075 ug, sc measured 2 hrs after LPS challenge; assay type: functional
In short: (§2)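 Murine sublethal endotoxemia: LPS given intraperitoneally, with serum TNF-α measured 2 h after the LPS injection as the end point. Compound was given subcutaneously or orally. Vehicle was 0.6% DMSO and 1% carboxymethylcellulose (final concentrations) in sterile water. Effect is reported as % relative to control.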

Mus musculus [6] = assay: Antiinflammatory activity in po dosed mouse assessed as inhibition of LPS-induced TNFalpha upregulation measured 2 hrs after LPS challenge relative to control; assay type: functional
In short: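 Murine sublethal LPS endotoxemia screen. LPS is injected intraperitoneally and serum TNF-α is measured 2 h later as the end point. Compound is given subcutaneously or orally in a vehicle of 0.6% DMSO plus 1% carboxymethylcellulose (final concentrations) in sterile water. Values are % relative to control.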

Mus musculus [7] = assay: Antiinflammatory activity in mouse assessed as inhibition of LPS-induced TNFalpha upregulation at 0.025 mg, po measured 2 hrs after LPS challenge; assay type: functional; in short: as §2
[8] = AUC (0 to t) in Sprague-Dawley rat at 1 mg/kg, iv administered as single dose; assay type: ADME, organism-based, Plasma; set-up: dose 1 mg/kg, route intravenous; conditions: Sprague-Dawley, plasma
In short: (§3)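 Male Sprague-Dawley rats, three per compound per route, single dose. IV vehicle 5% DMSO in 0.9% saline; oral gavage vehicle 1% carboxymethylcellulose in 0.9% saline; fed ad libitum. Plasma taken 5–480 min post-dose, extracted with 0.1% formic acid in acetonitrile, quantified by LC/MS/MS (positive mode). AUC(0–t) by linear/log trapezoidal rule; IV curve back-extrapolated assuming initial volume 0.26 L/kg.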

[9] = target: T2, C-C chemokine receptor type 1 (Homo sapiens); assay: Antagonist activity at CCR1 in human THP1 cells assessed as inhibition of CCL3-induced chemotaxis at 0.01 nM after 2 hrs by microtiter format trans-well migration assay; assay type: functional, cell-based; conditions: THP-1; in short: as §1
[10] = Antagonist activity at Interleukin-8 receptor in human PMNC assessed as inhibition of CXCL8-induced chemotaxis at 10 nM after 2 hrs by microtiter format trans-well migration assay; assay type: functional; in short: as §1
[11] = target: T1, C5a anaphylatoxin chemotactic receptor 1 (Homo sapiens); assay: Antagonist activity at C5a receptor in human PMNC assessed as inhibition of C5a-induced chemotaxis at 1 nM after 2 hrs by microtiter format trans-well migration assay; assay type: functional; in short: as §1
THP-1 [12] = assay: Toxicity in human THP1 cells assessed as change in cell size at 0.1 nM by forward scatter flow cytometry relative to control; assay type: cell-based; conditions: thp-1, 0.0001 µM
Mus musculus [13] = assay: Antiinflammatory activity in mouse assessed as inhibition of LPS-induced TNFalpha upregulation at 0.0025 ug, sc measured 2 hrs after LPS challenge; assay type: functional; in short: as §2
[14] = Antagonist activity at Interleukin-8 receptor in human PMNC assessed as inhibition of CXCL8-induced chemotaxis at 0.1 nM after 2 hrs by microtiter format trans-well migration assay; assay type: functional; in short: as §1
Mus musculus [15] = assay: Antiinflammatory activity in mouse assessed as inhibition of LPS-induced TNFalpha upregulation at 0.025 mg, sc measured 2 hrs after LPS challenge; assay type: functional; in short: as §2
[16] = target: C-C chemokine receptor type 5 (Homo sapiens) (UniProt P51681); assay: Antagonist activity at CCR5 in human THP1 cells assessed as inhibition of CCL5-induced chemotaxis after 2 hrs by microtiter format trans-well migration assay; assay type: functional, cell-based; conditions: THP-1; in short: as §1
C-C chemokine receptor type 5 (Homo sapiens), sequence (P51681 whole entry, looked up): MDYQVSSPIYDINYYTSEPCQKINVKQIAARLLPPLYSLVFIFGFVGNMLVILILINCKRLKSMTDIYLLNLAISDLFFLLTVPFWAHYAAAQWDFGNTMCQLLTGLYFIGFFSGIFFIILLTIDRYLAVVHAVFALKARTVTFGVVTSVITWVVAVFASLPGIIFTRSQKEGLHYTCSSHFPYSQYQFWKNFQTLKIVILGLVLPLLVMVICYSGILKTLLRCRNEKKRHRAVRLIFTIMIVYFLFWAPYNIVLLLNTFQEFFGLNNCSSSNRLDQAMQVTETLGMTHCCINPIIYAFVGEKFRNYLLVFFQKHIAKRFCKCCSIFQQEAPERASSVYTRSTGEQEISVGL

[17] = target: T1, C5a anaphylatoxin chemotactic receptor 1 (Homo sapiens); assay: Antagonist activity at C5a receptor in human PMNC assessed as inhibition of C5a-induced chemotaxis after 2 hrs by microtiter format trans-well migration assay; assay type: functional; in short: as §1
[18] = Antagonist activity at Interleukin-8 receptor in human PMNC assessed as inhibition of CXCL8-induced chemotaxis at 1 nM after 2 hrs by microtiter format trans-well migration assay; assay type: functional; in short: as §1
[19] = AUC (0 to t) in Sprague-Dawley rat at 3 mg/kg, po administered as single dose; assay type: ADME, organism-based; set-up: dose 3 mg/kg, route oral; conditions: plasma; in short: as §3
[20] = target: C-C chemokine receptor type 2 (Homo sapiens) (UniProt P41597); assay: Antagonist activity at CCR2 in human THP1 cells assessed as inhibition of CCL2-induced chemotaxis after 2 hrs by microtiter format trans-well migration assay; assay type: functional, cell-based; conditions: THP-1; in short: as §1
C-C chemokine receptor type 2 (Homo sapiens), sequence (P41597 whole entry, looked up): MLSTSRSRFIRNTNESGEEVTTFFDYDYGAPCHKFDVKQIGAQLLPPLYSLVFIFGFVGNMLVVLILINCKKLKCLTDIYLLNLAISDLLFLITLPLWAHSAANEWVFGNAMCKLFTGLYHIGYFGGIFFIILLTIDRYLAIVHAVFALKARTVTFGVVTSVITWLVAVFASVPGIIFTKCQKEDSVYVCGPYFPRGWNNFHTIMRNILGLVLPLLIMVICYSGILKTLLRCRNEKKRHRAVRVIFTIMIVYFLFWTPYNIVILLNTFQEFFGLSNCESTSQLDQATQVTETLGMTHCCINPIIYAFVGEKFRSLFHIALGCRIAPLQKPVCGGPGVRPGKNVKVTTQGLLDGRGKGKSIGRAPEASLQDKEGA

THP-1 [21] = assay: Toxicity in human THP1 cells assessed as change in cell size at 10 nM by forward scatter flow cytometry relative to control; assay type: cell-based; conditions: thp-1, 0.01 µM
THP-1 [22] = assay: Endogenous chemoattractant activity at human THP1 cells assessed as cell migration at 0.001 nM after 2 hrs by microtiter format trans-well migration assay; assay type: functional
[23] = target: T1, C5a anaphylatoxin chemotactic receptor 1 (Homo sapiens); assay: Antagonist activity at C5a receptor in human PMNC assessed as inhibition of C5a-induced chemotaxis at 0.01 nM after 2 hrs by microtiter format trans-well migration assay; assay type: functional; in short: as §1

C-X-C chemokine receptor type 4 (Homo sapiens), sequence (P61073 whole entry): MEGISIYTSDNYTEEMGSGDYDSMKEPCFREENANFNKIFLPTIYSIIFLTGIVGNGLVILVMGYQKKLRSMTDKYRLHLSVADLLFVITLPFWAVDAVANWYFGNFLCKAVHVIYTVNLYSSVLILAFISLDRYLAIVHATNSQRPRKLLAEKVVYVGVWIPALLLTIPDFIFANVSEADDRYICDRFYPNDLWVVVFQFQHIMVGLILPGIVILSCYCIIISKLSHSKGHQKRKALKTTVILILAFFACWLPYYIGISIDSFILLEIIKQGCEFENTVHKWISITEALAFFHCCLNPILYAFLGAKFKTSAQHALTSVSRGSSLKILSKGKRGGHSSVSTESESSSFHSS

inhibition [1]: 111% | inhibition [4]: 98% | AUC(0-t) [8]: 395 ng·h/mL | inhibition [9]: 21% | ED50 [16]: 0.9 nM | AUC(0-t) [19]: 183 ng·h/mL | ED50 [20]: 0.09 nM
SMILES: CCCCCCCCCCC(C)(C)C(=O)N[C@H]1CCCCNC1=O
inhibition [2]: 26.5% | EC50 [3]: 0.3 nM | inhibition (INH) (Mus musculus [5]): 54% | inhibition (INH) (Mus musculus [6]): 70% | inhibition (INH) (Mus musculus [7]): 44% | inhibition at 0.01 µM [10]: 121% | inhibition [11]: 17.5% | fold change (FC) (THP-1 [12]): 1.04 | inhibition (INH) (Mus musculus [13]): 29% | inhibition at 0.0001 µM [14]: 12.5% | inhibition (INH) (Mus musculus [15]): 64% | ED50 [17]: > 1000 nM | inhibition at 0.001 µM [18]: 71% | fold change (FC) (THP-1 [21]): 1.04 | Activity (THP-1 [22]): 4282% | inhibition [23]: 20%
